Experimental findings from ChEMBL document CHEMBL1149572, “2-Aryl-N-acyl indole derivatives as liver X receptor (LXR) agonists” (Bioorg Med Chem Lett, 2007) are described below.

For assay [1], the target named is T1, Oxysterols receptor LXR-beta (Homo sapiens, UniProt P55055).
T1 sequence (P55055 whole entry): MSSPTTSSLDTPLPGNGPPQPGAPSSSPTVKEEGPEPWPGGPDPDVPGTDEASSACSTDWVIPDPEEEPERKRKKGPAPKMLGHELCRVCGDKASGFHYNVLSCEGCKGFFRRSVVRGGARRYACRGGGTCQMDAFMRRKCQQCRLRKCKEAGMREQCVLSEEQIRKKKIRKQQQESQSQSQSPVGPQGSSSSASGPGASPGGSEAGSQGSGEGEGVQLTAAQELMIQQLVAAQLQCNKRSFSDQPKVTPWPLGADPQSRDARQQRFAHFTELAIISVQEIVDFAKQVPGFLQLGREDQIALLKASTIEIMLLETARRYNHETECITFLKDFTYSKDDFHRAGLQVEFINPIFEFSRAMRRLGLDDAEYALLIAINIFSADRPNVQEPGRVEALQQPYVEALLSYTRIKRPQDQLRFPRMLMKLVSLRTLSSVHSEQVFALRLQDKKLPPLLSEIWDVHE
In words: Agonist activity at human LXRbeta receptor after 1 hr by HTRF cofactor recruitment assay. It is filed as functional. A digest of the protocol: (§1)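 Cofactor recruitment was read by HTRF. Buffer was 50 mM Tris pH 7.5 with 50 mM KCl, 1 mM EDTA, 0.1% BSA and 1 mM DTT. Mixtures were shaken for 1 h at room temperature. Values are means of duplicates from a single experiment.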

In assay [2] the target is T1, Oxysterols receptor LXR-beta. Put plainly: Agonist activity at human LXRbeta receptor transfected in COS7 cells after 16 hrs by reporter transactivation assay relative to GW-3965. Type of assay: functional, cell-based. The note with it: cos-7. A digest of the protocol: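 COS-7 cells were transfected for 24 h with human LXRb, RXRa and an LXR-response-element luciferase reporter, then exposed to vehicle or compound for 16 h. Luciferase in the lysate was quantified and expressed as percent of the maximum induction given by GW3965. Values come from quadruplicates in a single experiment.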

The subject of assay [3] is THP-1. Put plainly: Induction of ABCA1 gene expression in THP1 cells at 10 uM relative to control. It is filed as functional, Homo sapiens.
The subject of assay [4] is HepG2. Put plainly: Induction of SREBP1c gene expression in HepG2 cells at 10 uM relative to control. It is filed as functional, Homo sapiens.
Assay [5] relates to THP-1. In words: Induction of cholesterol efflux in THP1 cells at 10 uM relative to control. Type of assay: functional, Homo sapiens. A digest of the protocol: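 THP-1 cells differentiated to macrophages with 200 nM PMA for 30 h. Labelled with 1,2-3H(N)-cholesterol for 18 h alongside acLDL and 200 nM PMA. Exposed to vehicle or compound for 6 h in serum-free medium with 2 mg/ml BSA, then 18 h more with apoA-I added. Supernatant radioactivity read as fold-induction over vehicle. Mean of triplicates, single experiment.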

The subject of assay [6] is HepG2. Put plainly: Induction of Lipogenesis in HepG2 cells at 10 uM relative to control. It is filed as functional, Homo sapiens. The procedure, abridged:
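HepG2 cells pre-treated with vehicle or compound for 24 h, then given [14C]-glycerol and cultured a further 48 h. Cellular triglycerides extracted, separated by TLC and quantified by phosphorimaging. Lipogenesis expressed as fold-induction over vehicle-only control. Mean of triplicate samples, single experiment.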

For assay [7], the target named is T2, Oxysterols receptor LXR-alpha (Homo sapiens, UniProt Q13133).
T2 sequence (Q13133 whole entry): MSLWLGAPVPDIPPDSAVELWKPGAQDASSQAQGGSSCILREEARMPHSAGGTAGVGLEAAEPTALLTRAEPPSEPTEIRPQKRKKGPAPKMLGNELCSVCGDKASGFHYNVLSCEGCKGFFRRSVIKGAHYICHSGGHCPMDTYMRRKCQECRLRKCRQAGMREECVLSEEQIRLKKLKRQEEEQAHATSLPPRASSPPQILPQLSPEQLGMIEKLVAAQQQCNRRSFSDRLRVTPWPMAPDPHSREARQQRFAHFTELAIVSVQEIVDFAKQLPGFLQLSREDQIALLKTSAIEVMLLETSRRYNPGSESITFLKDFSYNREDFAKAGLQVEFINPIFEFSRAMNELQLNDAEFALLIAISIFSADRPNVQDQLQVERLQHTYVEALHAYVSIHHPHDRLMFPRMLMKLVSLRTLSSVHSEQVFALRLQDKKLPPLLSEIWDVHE
In words: Agonist activity at human LXRalpha receptor after 1 hr by HTRF cofactor recruitment assay. Type of assay: functional. A digest of the protocol:
as §1

Assay [8] has as its target T1, Oxysterols receptor LXR-beta. Put plainly: Agonist activity at human LXRbeta receptor transfected in COS7 cells after 16 hrs by reporter transactivation assay. It is filed as functional, cell-based, COS-7. The procedure, abridged: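 COS-7 cells were co-transfected for 24 h with human LXRb, RXRa and a luciferase reporter carrying three tandem LXR response elements. Cells were then treated with vehicle or compound for 16 h, and luciferase activity was measured in the lysate. EC50 was calculated from means of quadruplicates in a single experiment.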

For assay [9], the system named is THP-1. Put plainly: Induction of cholesterol efflux in THP1 cells. Type of assay: functional, cell-based. The note with it: Homo sapiens.

`CC(C)(C)OC(=O)n1c(-c2ccc(CCCNS(=O)(=O)c3ccccc3)cc2)cc2ccccc21` showed an EC50 in assay [1] of 350 nM.
As to `CC(C)(C)OC(=O)n1c(-c2ccc3c(c2)CC(NS(=O)(=O)c2ccccc2)C3)cc2ccccc21` (centres undefined), the Efficacy in assay [2] is recorded as 43%. Also, the Ratio with THP-1 [3] is listed as 8.4; with HepG2 [4], 3.1; in the assay with THP-1 [5], 1.6; with HepG2 [6], 3.1.
As to `CC(C)(C)OC(=O)n1c(-c2ccc(CCc3ccc(-c4ccccn4)s3)cc2)cc2ccccc21`, a half-maximal effect in [1] (EC50) was put at 230 nM.
Turning to `CC(C)(C)OC(=O)n1c(-c2ccc(CNC(=O)c3ccccc3)cc2)cc2ccccc21`, the EC50 in assay [1] turned out to be 1800 nM.
As to `CC(C)(C)OC(=O)n1c(-c2cccc(CCNS(=O)(=O)c3ccccc3)c2)cc2ccccc21`, the EC50 in assay [1] came to 420 nM.
Still for that read-out and setting: next, `CC(C)(C)OC(=O)n1c(-c2ccc(CNS(=O)(=O)c3ccccc3)cc2)cc2ccccc21`: 220 nM; `CC(C)(C)OC(=O)n1c(-c2ccc(CCCO)cc2)cc2ccccc21`: 380 nM; `CC(C)(C)OC(=O)n1c(-c2ccc(OCCO)cc2)cc2ccccc21`: 420 nM.
The molecule `CC(C)(C)OC(=O)n1c(-c2ccc(CCCNC(=O)c3ccccc3)cc2)cc2ccccc21` yielded an EC50 in [1] of 360 nM.
Consider `CC(C)(C)OC(=O)n1c(-c2ccc(CN)cc2)cc2ccccc21`, for which the concentration for a half-maximal effect (EC50) in assay [1] was 5600 nM.
On the same count and under the same terms, next, `CC(C)(C)OC(=O)n1c(-c2ccc(/C=C/C(N)=O)cc2)cc2ccccc21`: 4900 nM.
As to `CNC(=O)CCc1ccc(-c2cc3ccccc3n2C(=O)OC(C)(C)C)cc1`, the EC50 in [1] is 490 nM.
On to `CC(C)(C)OC(=O)n1c(-c2ccc(CCC(=O)Nc3ccccc3)cc2)cc2ccccc21`, for which, in [1], the EC50 came to 1780 nM.
For `CC(C)(C)OC(=O)n1c(-c2ccc(CC#N)cc2)cc2ccccc21`, the EC50 in [1] is 300 nM.
Same read-out and setting: next, `O=C(NCCc1ccc(-c2cc3ccccc3n2C(=O)c2ccccc2)cc1)c1ccccc1`: 1780 nM; `CC(C)(C)OC(=O)n1c(-c2ccc(CCNC(=O)c3ccccc3)cc2)cc2ccccc21`: 1750 nM.
On the same count and under the same terms, the value for `CC(C)(C)OC(=O)n1c(-c2ccc(CCNS(=O)(=O)c3ccccc3)cc2)cc2ccccc21` was 120 nM; that for `CC(C)(C)OC(=O)n1c(-c2ccc(NS(=O)(=O)c3ccccc3)cc2)cc2ccccc21` was 1320 nM.
As to `N#CCCc1ccc(-c2cc3ccccc3n2C(=O)c2ccccc2)cc1`, the EC50 turned out to be 12 nM in assay [1], 220 nM in assay [7], 42 nM in [8] and 51 nM in the assay on THP-1 [9]. The same molecule came in with an Efficacy in [2] of 39%. Besides, the Ratio is listed as 10.3 with THP-1 [3], 5.3 with HepG2 [4], 1.7 in the assay on THP-1 [5] and 4 with HepG2 [6].
On to `CC(C)(C)OC(=O)n1c(-c2ccc(CCC(N)=O)cc2)cc2ccccc21`, for which the EC50 stood at 57 nM in assay [1], 1110 nM in assay [7], 285 nM in assay [8] and 2400 nM with THP-1 [9]. This molecule also showed an Efficacy in assay [2] of 70%. Besides, the Ratio in the assay on THP-1 [3] came out at 5.7; in the assay with HepG2 [4], 4; in the assay with THP-1 [5] it was 1.9; in the assay with HepG2 [6], 2.7.
`CC(C)CNC(=O)CCc1ccc(-c2cc3ccccc3n2C(=O)OC(C)(C)C)cc1` registered a concentration for a half-maximal effect (EC50) in assay [1] of 1510 nM.
`CC(C)(C)OC(=O)n1c(-c2ccc(CCC#N)cc2)cc2ccccc21`: the EC50 stood at 130 nM in assay [1], 1190 nM in assay [7], 576 nM in assay [8] and 2470 nM in the assay on THP-1 [9]. Besides, in assay [2], the Efficacy is given as 45%. In addition, the Ratio in the assay with THP-1 [3] came out at 6; with HepG2 [4], 2.5; in the assay with THP-1 [5] it was 2.2; in the assay on HepG2 [6], 2.5.
As to `CC(C)(C)OC(=O)n1c(-c2ccc(CCC(=O)O)cc2)cc2ccccc21`, the EC50 in assay [1] is 220 nM; in assay [7], 1150 nM; in [8], 4580 nM; in the assay on THP-1 [9], 7000 nM. The Efficacy in assay [2] is reported as 76%. For the same molecule, the Ratio came to 5.5 in the assay with THP-1 [3], 1.4 in the assay with THP-1 [5] and 1.2 with HepG2 [6].
In [1], `CC(C)(C)OC(=O)n1c(-c2ccc(CCNS(=O)(=O)c3cccs3)cc2)cc2ccccc21` returned an EC50 of 58 nM.
`O=C(O)Cc1cccc(OCCCN(Cc2cccc(C(F)(F)F)c2Cl)CC(c2ccccc2)c2ccccc2)c1` returned an Efficacy in assay [2] of 100%. The Ratio in the assay with THP-1 [3] is 10.7; in the assay with HepG2 [4] it was 5.2; in the assay with THP-1 [5] it was 1.8; in the assay with HepG2 [6] it was 2.7.
